This experiment relates to Staphylococcus aureus. Put plainly: Antimicrobial activity against methicillin-sensitive Staphylococcus aureus ATCC 6538 at 100 ug after 20 hrs by agar plate diffusion assay. The class given is functional, organism-based. Summed up:
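Agar disk diffusion. Cells were grown on Mueller-Hinton agar at 37 °C for 24 h, resuspended in Mueller-Hinton broth to 108 CFU/mL and incubated again. They were then diluted to 105 CFU/mL and used to inoculate Mueller-Hinton agar plates. 6 mm disks loaded with 100 µg compound were placed on the plates and incubated 20 h at 37 °C. Inhibition zones >10 mm were scored positive.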

SMILES strings stand for the structures. Calls of active or inactive are those of the source. No cut-off for these calls is given here.

Among the data in ChEMBL document CHEMBL1150832, “Phenylnaphthalene compounds from the subterranean part of Vitex rotundifolia and their antibacterial activity against methicillin-resistant Staphylococcus aureus” (2001) are Activity values, retold here.

For `COc1cc(-c2c(O)c(C=O)cc3cc(OC)c(O)cc23)ccc1O`, the result was inactive.

As for `COc1cc(C[C@@H](CO)[C@H](CO)Cc2ccc(O)c(OC)c2)ccc1O`, the result was inactive.

On to `COc1cc2cc3c(c(-c4ccc(OC)c(OC)c4)c2cc1O)COC3=O`, for which the outcome was inactive.

As for `COc1ccc(-c2c(O)c(C=O)cc3ccc(O)c(OC)c23)cc1OC`, the result was inactive.

For `COc1ccc(-c2c3c(cc4ccc(O)c(OC)c24)C(=O)OC3)cc1OC`, the result was inactive.
